Here are results for one compound from ChEMBL document CHEMBL1145138, “Design and synthesis of 4-azaindoles as inhibitors of p38 MAP kinase” (J Med Chem, 2003).

Data set [1] deals with Tyrosine-protein kinase Fyn (Homo sapiens, UniProt P06241). Put plainly: Inhibition of p55 Fyn kinase.
Data set [2] in a line: T max at a dose of 10 mg/Kg administered intravenously in female hanover-wistar rat. Format: ADME, organism-based. The note with it: in vivo, iv. In short, it runs like this:
(§1)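 Female Wistar/Han rats weighing 180–220 g, 3 per dose regime, received a single 10 mg/kg IV bolus in 50% cyclodextran/water. Blood was drawn under CO₂:O₂ (60:40) via orbital sinus or cardiac puncture at 1, 3, 6, 8 and 24 h. Plasma was protein-precipitated with acetonitrile, diluted in 50 mM formate buffer and quantified by LC/MS.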

The target of data set [3] is T1, Inhibitor of nuclear factor kappa-B kinase subunit beta (Homo sapiens, UniProt O14920).
T1 sequence (O14920 whole entry): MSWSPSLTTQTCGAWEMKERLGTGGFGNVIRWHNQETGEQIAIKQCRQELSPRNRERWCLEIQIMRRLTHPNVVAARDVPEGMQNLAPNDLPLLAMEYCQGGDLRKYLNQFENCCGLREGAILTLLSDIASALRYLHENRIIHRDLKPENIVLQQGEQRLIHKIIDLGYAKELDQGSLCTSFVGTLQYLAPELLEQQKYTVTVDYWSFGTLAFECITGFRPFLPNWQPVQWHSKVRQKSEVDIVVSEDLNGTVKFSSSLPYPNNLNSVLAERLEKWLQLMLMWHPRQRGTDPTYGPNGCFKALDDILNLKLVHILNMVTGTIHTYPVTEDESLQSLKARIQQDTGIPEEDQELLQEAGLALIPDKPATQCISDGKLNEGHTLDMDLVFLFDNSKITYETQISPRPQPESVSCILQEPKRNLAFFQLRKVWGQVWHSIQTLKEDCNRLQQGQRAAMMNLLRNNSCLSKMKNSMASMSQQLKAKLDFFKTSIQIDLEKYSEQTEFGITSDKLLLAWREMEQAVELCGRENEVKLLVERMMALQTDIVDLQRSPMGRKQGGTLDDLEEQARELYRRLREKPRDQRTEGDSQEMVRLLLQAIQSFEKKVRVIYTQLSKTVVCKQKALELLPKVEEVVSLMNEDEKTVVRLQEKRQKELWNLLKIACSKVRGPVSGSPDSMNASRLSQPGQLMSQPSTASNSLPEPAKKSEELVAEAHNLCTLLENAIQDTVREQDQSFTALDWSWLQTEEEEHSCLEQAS
Put plainly: Inhibition of I-kappa-B-kinase beta.

Data set [4] in a line: AUC at a dose of 10 mg/Kg administered perorally in female hanover-wistar rat. Format: ADME, organism-based. The note with it: plasma, po. In a few lines: (§2)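 Female Wistar/Han rats (180–220 g, n=3 per regime) received a single 10 mg/kg oral suspension in 0.9% NaCl, 0.5% Na-CMC, 0.4% polysorbate 80 and 0.9% benzyl alcohol. Blood was taken at 1, 3, 6, 8 and 24 h by orbital sinus or cardiac puncture. Plasma drug was measured by LC/MS after acetonitrile precipitation; the comparison arm was a 10 mg/kg IV bolus.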

A short description of data set [5]: AUC at a dose of 10 mg/Kg administered intravenously in female hanover-wistar rat. It counts as ADME, organism-based. The note with it: plasma, iv. In short, it runs like this: as §1
Data set [6] in a line: T 1/2 at a dose of 10 mg/Kg administered perorally in female hanover-wistar rat. Format: ADME, organism-based. The note with it: in vivo, po. In a few lines:
as §2

As usually defined, the IC50 is the midpoint of a concentration-inhibition curve. Higher therefore signals lower potency. In general, Tmax refers to the time from dosing to the highest level. For orientation: AUC means concentration integrated over time. A higher AUC goes with more exposure. One may read the half-life as the time needed for the level to fall by half in the phase considered. A lower half-life goes with fast loss.

Chain of Tyrosine-protein kinase Fyn (P06241 whole entry): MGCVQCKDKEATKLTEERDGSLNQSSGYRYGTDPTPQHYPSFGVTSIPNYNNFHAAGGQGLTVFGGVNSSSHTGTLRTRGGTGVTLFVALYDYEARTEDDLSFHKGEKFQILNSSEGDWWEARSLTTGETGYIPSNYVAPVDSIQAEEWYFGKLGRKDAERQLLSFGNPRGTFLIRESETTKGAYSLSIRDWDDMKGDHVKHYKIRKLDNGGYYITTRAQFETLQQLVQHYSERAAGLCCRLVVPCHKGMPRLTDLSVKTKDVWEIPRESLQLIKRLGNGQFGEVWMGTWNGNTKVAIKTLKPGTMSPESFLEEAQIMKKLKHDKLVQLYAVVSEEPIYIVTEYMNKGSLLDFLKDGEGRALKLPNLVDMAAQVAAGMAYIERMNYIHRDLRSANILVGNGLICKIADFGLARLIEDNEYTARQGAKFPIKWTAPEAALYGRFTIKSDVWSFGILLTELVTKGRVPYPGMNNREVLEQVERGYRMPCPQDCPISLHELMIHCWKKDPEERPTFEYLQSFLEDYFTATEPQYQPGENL

For the compound `C[C@H](O)CNc1cc(-c2[nH]c3cccnc3c2-c2ccc(F)cc2)ccn1`, the half-maximal inhibitory concentration (IC50) in data set [1] was above 10 µM; in data set [3], above 30 µM. The time to peak (Tmax) in data set [2] is below 1 h. The area under the curve (AUC) in data set [4] was found to be 20 µM·h; in data set [5], 23.4 µM·h. The compound also gave a half-life in data set [6] of 1.5 h.
